Data published in ChEMBL document CHEMBL3576783, “Synthesis and evaluation of 1,2,4-triazolo[1,5-a]pyrimidines as antibacterial agents against Enterococcus faecium” (J Med Chem, 2015).
Values after ≈ are worked out from the molar mass of the structure shown.

Test system: Enterococcus faecium
Assay: microbe, parasite or virus in culture
Settings: NCTC 7171
With `COc1ccc(CSc2nc3n(n2)C(c2ccc(N(C)C)cc2)C(C(N)=O)=C(C)N3)cc1` (stereo not drawn) the MIC was over 128 µg/mL.
With `CC1=C(C(N)=O)C(c2ccsc2)n2nc(SCc3ccccc3)nc2N1` (stereo not drawn) the MIC was over 128 µg/mL.
Molecule `CCSc1ccc(C2C(C(N)=O)=C(C)Nc3nc(SCc4ccccc4)nn32)cc1` (stereo not drawn) has an MIC of 4 µg/mL (≈ 9.14 µM).
With `CC1=C(C(N)=O)C(c2ccccc2C(F)(F)F)n2nc(SCc3ccccc3)nc2N1` (stereo not drawn) the MIC was over 128 µg/mL.
Work on `O=C1CCCC2=C1C(c1ccc(Cl)cc1)n1nc(SCc3cccc4ccccc34)nc1N2` (stereo not drawn) yielded an MIC of over 128 µg/mL.
Molecule `CCOC(=O)CSc1nc2n(n1)C(c1ccc(N(C)C)cc1)C(C(N)=O)=C(C)N2` (stereo not drawn) has an MIC of over 128 µg/mL.
`CC1=C(C(=O)Nc2ccc(C)cc2C)C(c2ccc(F)cc2)n2nc(SCc3cccc(C)c3)nc2N1` (stereo not drawn) gave an MIC of over 128 µg/mL.
In the case of `CC1=C(C(N)=O)C(c2ccc(N(C)C)cc2)n2nc(SCc3ccc(C)cc3)nc2N1` (stereo not drawn), the MIC is reported as over 128 µg/mL.
Molecule `CC1=C(C(N)=O)C(c2ccc(C(F)(F)F)cc2)n2nc(SCc3ccccc3)nc2N1` (stereo not drawn) has an MIC of 8 µg/mL (≈ 18 µM).
Molecule `CC1=C(C(N)=O)C(c2ccc(C(=O)O)cc2)n2nc(SCc3ccccc3)nc2N1` (stereo not drawn) has an MIC of over 128 µg/mL.
In the case of `CC1=C(C(N)=O)C(c2ccc([N+](=O)[O-])cc2)n2nc(SCc3ccccc3)nc2N1` (stereo not drawn), the MIC is reported as 64 µg/mL (≈ 151 µM).
With `CC1=C(C(N)=O)C(c2ccccc2)n2nc(SCc3ccccc3)nc2N1` (stereo not drawn) the MIC was over 128 µg/mL.
In the case of `COc1ccc(C2C(C(=O)Nc3ccc(C)cc3C)=C(C)Nc3nc(SCc4cccc(C)c4)nn32)cc1` (stereo not drawn), the MIC is reported as over 128 µg/mL.
For `CC1=C(C(N)=O)C(c2cccs2)n2ncnc2N1` (stereo not drawn), the MIC was over 128 µg/mL.
In the case of `CCOc1ccccc1C1C2=C(CCCC2=O)Nc2nc(SCc3ccc(C(=O)O)cc3)nn21` (stereo not drawn), the MIC is reported as over 128 µg/mL.
In the case of `CN(C)c1ccc(C2C3=C(CCCC3=O)Nc3nc(SCc4ccccc4)nn32)cc1` (stereo not drawn), the MIC is reported as over 128 µg/mL.
With `CC1=C(C(N)=O)C(c2ccc(Cl)cc2)n2nc(SCc3ccccc3)nc2N1` (stereo not drawn) the MIC was over 128 µg/mL.
In the case of `CC1=C(C(N)=O)C(c2ccc(OC(F)(F)F)cc2)n2nc(SCc3ccccc3)nc2N1` (stereo not drawn), the MIC is reported as 8 µg/mL (≈ 17.3 µM).
Molecule `CC1=C(C(N)=O)C(c2ccc(CC(C)C)cc2)n2nc(SCc3ccccc3)nc2N1` (stereo not drawn) has an MIC of 8 µg/mL (≈ 18.5 µM).
With `CC1=C(C(N)=O)C(c2ccc(F)cc2)n2nc(SCc3ccccc3)nc2N1` (stereo not drawn) the MIC was 128 µg/mL (≈ 324 µM).
`CC1=C(C(N)=O)C(c2ccc(O)cc2)n2nc(SCc3ccccc3)nc2N1` (stereo not drawn) gave an MIC of over 128 µg/mL.
In the case of `CC1=C(C(N)=O)C(c2ccc(SC(F)(F)F)cc2)n2nc(SCc3ccccc3)nc2N1` (stereo not drawn), the MIC is reported as over 128 µg/mL.
In the case of `CC1=C(C(N)=O)C(c2cccs2)n2nc(SCc3ccccc3)nc2N1` (stereo not drawn), the MIC is reported as over 128 µg/mL.
Molecule `CC1=C(C(N)=O)C(c2ccc(N(C)C)cc2)n2nc(SCc3ccc(C(=O)O)cc3)nc2N1` (stereo not drawn) has an MIC of over 128 µg/mL.
Molecule `CC1=C(C(N)=O)C(c2cccc(OC(C)C)c2)n2nc(SCc3ccccc3)nc2N1` (stereo not drawn) has an MIC of over 128 µg/mL.
With `CC1=C(C(N)=O)C(c2c[nH]c3ccccc23)n2nc(SCc3ccccc3)nc2N1` (stereo not drawn) the MIC was over 128 µg/mL.
`CC1=C(C(N)=O)C(c2ccc(N(C)C)cc2)n2nc(SCc3ccc([N+](=O)[O-])cc3)nc2N1` (stereo not drawn) showed an MBC of 16 µg/mL (≈ 34.4 µM) and an MIC of 4 µg/mL (≈ 8.59 µM).
`CCN(CC)CCOc1ccc(C2C(C(N)=O)=C(C)Nc3nc(SCc4ccccc4)nn32)cc1` (stereo not drawn) gave an MIC of over 128 µg/mL.
In the case of `CC1=C(C(N)=O)C(c2ccc(C)cc2)n2nc(SCc3ccccc3)nc2N1` (stereo not drawn), the MIC is reported as over 128 µg/mL.
`CCN(CC)c1ccc(C2C(C(N)=O)=C(C)Nc3nc(SCc4ccccc4)nn32)cc1` (stereo not drawn) gave an MIC of 8 µg/mL (≈ 17.8 µM).
With `CCc1cccc(C2C(C(N)=O)=C(C)Nc3nc(SCc4ccccc4)nn32)c1` (stereo not drawn) the MIC was 16 µg/mL (≈ 39.5 µM).
In the case of `CCc1ccc(C2C(C(=O)Nc3ccccc3C)=C(C)Nc3nc(SCc4cccc(OC)c4)nn32)cc1` (stereo not drawn), the MIC is reported as over 128 µg/mL.
Molecule `CC1=C(C(=O)Nc2ccccc2C)C(c2ccc(C)cc2)n2nc(SCc3cccc(C)c3)nc2N1` (stereo not drawn) has an MIC of over 128 µg/mL.
In the case of `CC1=C(C(N)=O)C(c2ncc[nH]2)n2nc(SCc3ccccc3)nc2N1` (stereo not drawn), the MIC is reported as 32 µg/mL (≈ 87.1 µM).
Molecule `COc1ccc(C2C(C(=O)Nc3ccccc3C)=C(C)Nc3nc(SCc4cc(C)ccc4C)nn32)cc1` (stereo not drawn) has an MIC of over 128 µg/mL.
`CC1=C(C(N)=O)C(c2ccco2)n2nc(SCc3ccccc3)nc2N1` (stereo not drawn) gave an MIC of over 128 µg/mL.
Molecule `CC1=C(C(N)=O)C(c2ccc(N(C)C)cc2)n2nc(Sc3ccccn3)nc2N1` (stereo not drawn) has an MIC of over 128 µg/mL.
In the case of `CSc1ccc(CSc2nc3n(n2)C(c2ccc(N(C)C)cc2)C(C(N)=O)=C(C)N3)cc1` (stereo not drawn), the MIC is reported as over 128 µg/mL.
Work on `CC1=C(C(N)=O)C(c2ccc(N(C)C)cc2)n2nc(SCc3ccncc3)nc2N1` (stereo not drawn) yielded an MIC of 128 µg/mL (≈ 304 µM).
With `CC1=C(C(N)=O)C(c2ccc(C#N)cc2)n2nc(SCc3ccccc3)nc2N1` (stereo not drawn) the MIC was 16 µg/mL (≈ 39.8 µM).
Molecule `COc1ccc(C2C(C(N)=O)=C(C)Nc3nc(SCc4ccccc4)nn32)cc1O` (stereo not drawn) has an MIC of over 128 µg/mL.

Test system: Enterococcus faecium
Assay: Antibacterial activity against vancomycin and teicoplanin-resistant Enterococcus faecium ATCC 700221 isolated from human faeces assessed as bacterial growth inhibition after 16-20 hrs by broth microdilution method
Format: functional
Settings: ATCC 700221, Feces
How it was run: (§1)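 Broth microdilution in cation-adjusted Mueller Hinton II broth, run to CLSI method, triplicate. Cells grown to OD600 ~0.60-0.80, diluted 100-fold; final inoculum 5×10^5 CFU/mL. Compounds from 5 mg/mL DMSO stocks diluted in medium, final 2% (v/v) DMSO plus 0.25% (v/v) glacial acetic acid. Incubated 35 °C for 16-20 h, then MIC read.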
Molecule `CC1=C(C(N)=O)C(c2ccc(N(C)C)cc2)n2nc(SCc3ccc([N+](=O)[O-])cc3)nc2N1` (stereo not drawn) has an MIC of 8 µg/mL (≈ 17.2 µM).

Test system: not listed separately
Assay: Induction of hemolysis in RBC (unknown origin) at 64 ug/ml
Settings: erythrocytes
With `CCSc1ccc(C2C(C(N)=O)=C(C)Nc3nc(SCc4ccccc4)nn32)cc1` (stereo not drawn) the Activity was 46%.
In the case of `CC1=C(C(N)=O)C(c2ccc(N(C)C)cc2)n2nc(SCc3ccc([N+](=O)[O-])cc3)nc2N1` (stereo not drawn), the Activity is reported as 23%.

Test system: Enterococcus faecium
Assay: Antibacterial activity against copper, erythromycin, teracycline-resistant and vancomycin and teicoplanin-sensitive Enterococcus faecium ATCC BAA2127 assessed as bacterial growth inhibition after 16-20 hrs by broth microdilution method
Format: functional
Settings: not given
How it was run: as §1, with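 “CLSI broth” for “Broth”, “broth,” for “broth, run to CLSI method,”, “Cultures” for “Cells”, “about 0.60-0.80,” for “~0.60-0.80,”, “stock” for “stocks”, “°C,” for “°C for”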
`CCSc1ccc(C2C(C(N)=O)=C(C)Nc3nc(SCc4ccccc4)nn32)cc1` (stereo not drawn) showed an MIC of 16 µg/mL (≈ 36.6 µM).
`CC1=C(C(N)=O)C(c2ccc(N(C)C)cc2)n2nc(SCc3ccc([N+](=O)[O-])cc3)nc2N1` (stereo not drawn) gave an MIC of 32 µg/mL (≈ 68.7 µM).

Test system: not listed separately
Assay: Apparent intrinsic clearance in human liver S9 at 10 uM after 60 mins by UPLC analysis
Format: ADME, subcellular, Liver S9 fraction
Settings: read-out: CLH(app)
How it was run: (§2)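 Pooled human liver S9 (1 mg/mL) with 1 mM NADPH and 10 μM compound in sodium phosphate buffer (0.20 M phosphate, 0.15 M NaCl, pH 7.4), 37 °C for 60 min. Six time points quenched in acetonitrile with internal standard, analysed by UPLC-MRM. Half-life taken from first-order rate constant; CLint scaled with 45 mg protein/g liver and 20 g liver/kg. Run in duplicate.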
Molecule `CCSc1ccc(C2C(C(N)=O)=C(C)Nc3nc(SCc4ccccc4)nn32)cc1` (stereo not drawn) has a CLint scaled at 10 µM of under 10.4 mL/min/kg.
`CC1=C(C(N)=O)C(c2ccc(N(C)C)cc2)n2nc(SCc3ccc([N+](=O)[O-])cc3)nc2N1` (stereo not drawn) showed a CLint scaled at 10 µM of under 10.4 mL/min/kg.

Test system: Liver
Assay: Half life in human liver S9 at 10 uM after 60 mins by UPLC analysis
Format: ADME, subcellular, Liver S9 fraction
Settings: s9, 1 h
How it was run: as §2
For `CCSc1ccc(C2C(C(N)=O)=C(C)Nc3nc(SCc4ccccc4)nn32)cc1` (stereo not drawn), the t1/2 was over 1 h.
With `CC1=C(C(N)=O)C(c2ccc(N(C)C)cc2)n2nc(SCc3ccc([N+](=O)[O-])cc3)nc2N1` (stereo not drawn) the t1/2 was over 1 h.

Test system: Enterococcus faecium
Assay: Antibacterial activity against vancomycin-susceptible Enterococcus faecium 119-39A assessed as bacterial growth inhibition after 16-20 hrs by broth microdilution method
Format: functional
Settings: not given
How it was run: as §1, with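 “CLSI broth” for “Broth”, “broth,” for “broth, run to CLSI method,”, “Cultures” for “Cells”, “about 0.60-0.80,” for “~0.60-0.80,”, “stock” for “stocks”, “°C,” for “°C for”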
Molecule `CCSc1ccc(C2C(C(N)=O)=C(C)Nc3nc(SCc4ccccc4)nn32)cc1` (stereo not drawn) has an MIC of 8 µg/mL (≈ 18.3 µM).
In the case of `CC1=C(C(N)=O)C(c2ccc(N(C)C)cc2)n2nc(SCc3ccc([N+](=O)[O-])cc3)nc2N1` (stereo not drawn), the MIC is reported as 16 µg/mL (≈ 34.4 µM).
